# From ChEMBL document CHEMBL3616444, “Design, synthesis and pharmacological evaluation of pyrimidobenzothiazole-3-carboxylate derivatives as selective L-type calcium channel blockers” (Bioorg Med Chem, 2015)
# Columns and labels:
# [1] = target: Myosin light chain kinase, smooth muscle (Homo sapiens, UniProt Q15746); test: Inhibition of MLCK (unknown origin) incubated for 15 mins using [gamma-32P]-ATP by scintillation counting method
# Method in brief: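 Active MLCK thawed on ice with kinase assay and dilution buffers and substrate; reaction with γ-32P-ATP incubated 15 min at 30 °C in a water bath, spotted on phosphocellulose P81 paper, washed three times ~10 min in 1% phosphoric acid. Radioactivity by scintillation counting, blank-corrected cpm converted to specific activity (nmol/min/mg); IC50 from log plots, at least five determinations per concentration.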
# [2] = Inhibition of porcine kidney ACE assessed as reduction in hippuryl-histidyl-leucine hydrolysis to hippuric acid release incubated for 30 mins high-throughput colorimetric method; parameters: species or system Sus scrofa
# Method in brief: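 Porcine kidney ACE in 1 M sodium borate buffer pH 8.2 with 0.3 M NaCl and 5 mM HHL substrate (stock); 37 °C for 30 min, stopped with 1 M HCl. Released hippuric acid complexed with pyridine and benzene sulfonyl chloride, cooled on ice, yellow colour read at 410 nm; IC50 from log plots, at least five determinations per concentration.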
# Rattus norvegicus = test: Gastrointestinal toxicity in Norwegian rat assessed as ulcerative index at 50 mg/kg, po after 17 hrs; assay type: organism-based; details: in vivo
# Myosin light chain kinase, smooth muscle, sequence (Q15746 whole entry): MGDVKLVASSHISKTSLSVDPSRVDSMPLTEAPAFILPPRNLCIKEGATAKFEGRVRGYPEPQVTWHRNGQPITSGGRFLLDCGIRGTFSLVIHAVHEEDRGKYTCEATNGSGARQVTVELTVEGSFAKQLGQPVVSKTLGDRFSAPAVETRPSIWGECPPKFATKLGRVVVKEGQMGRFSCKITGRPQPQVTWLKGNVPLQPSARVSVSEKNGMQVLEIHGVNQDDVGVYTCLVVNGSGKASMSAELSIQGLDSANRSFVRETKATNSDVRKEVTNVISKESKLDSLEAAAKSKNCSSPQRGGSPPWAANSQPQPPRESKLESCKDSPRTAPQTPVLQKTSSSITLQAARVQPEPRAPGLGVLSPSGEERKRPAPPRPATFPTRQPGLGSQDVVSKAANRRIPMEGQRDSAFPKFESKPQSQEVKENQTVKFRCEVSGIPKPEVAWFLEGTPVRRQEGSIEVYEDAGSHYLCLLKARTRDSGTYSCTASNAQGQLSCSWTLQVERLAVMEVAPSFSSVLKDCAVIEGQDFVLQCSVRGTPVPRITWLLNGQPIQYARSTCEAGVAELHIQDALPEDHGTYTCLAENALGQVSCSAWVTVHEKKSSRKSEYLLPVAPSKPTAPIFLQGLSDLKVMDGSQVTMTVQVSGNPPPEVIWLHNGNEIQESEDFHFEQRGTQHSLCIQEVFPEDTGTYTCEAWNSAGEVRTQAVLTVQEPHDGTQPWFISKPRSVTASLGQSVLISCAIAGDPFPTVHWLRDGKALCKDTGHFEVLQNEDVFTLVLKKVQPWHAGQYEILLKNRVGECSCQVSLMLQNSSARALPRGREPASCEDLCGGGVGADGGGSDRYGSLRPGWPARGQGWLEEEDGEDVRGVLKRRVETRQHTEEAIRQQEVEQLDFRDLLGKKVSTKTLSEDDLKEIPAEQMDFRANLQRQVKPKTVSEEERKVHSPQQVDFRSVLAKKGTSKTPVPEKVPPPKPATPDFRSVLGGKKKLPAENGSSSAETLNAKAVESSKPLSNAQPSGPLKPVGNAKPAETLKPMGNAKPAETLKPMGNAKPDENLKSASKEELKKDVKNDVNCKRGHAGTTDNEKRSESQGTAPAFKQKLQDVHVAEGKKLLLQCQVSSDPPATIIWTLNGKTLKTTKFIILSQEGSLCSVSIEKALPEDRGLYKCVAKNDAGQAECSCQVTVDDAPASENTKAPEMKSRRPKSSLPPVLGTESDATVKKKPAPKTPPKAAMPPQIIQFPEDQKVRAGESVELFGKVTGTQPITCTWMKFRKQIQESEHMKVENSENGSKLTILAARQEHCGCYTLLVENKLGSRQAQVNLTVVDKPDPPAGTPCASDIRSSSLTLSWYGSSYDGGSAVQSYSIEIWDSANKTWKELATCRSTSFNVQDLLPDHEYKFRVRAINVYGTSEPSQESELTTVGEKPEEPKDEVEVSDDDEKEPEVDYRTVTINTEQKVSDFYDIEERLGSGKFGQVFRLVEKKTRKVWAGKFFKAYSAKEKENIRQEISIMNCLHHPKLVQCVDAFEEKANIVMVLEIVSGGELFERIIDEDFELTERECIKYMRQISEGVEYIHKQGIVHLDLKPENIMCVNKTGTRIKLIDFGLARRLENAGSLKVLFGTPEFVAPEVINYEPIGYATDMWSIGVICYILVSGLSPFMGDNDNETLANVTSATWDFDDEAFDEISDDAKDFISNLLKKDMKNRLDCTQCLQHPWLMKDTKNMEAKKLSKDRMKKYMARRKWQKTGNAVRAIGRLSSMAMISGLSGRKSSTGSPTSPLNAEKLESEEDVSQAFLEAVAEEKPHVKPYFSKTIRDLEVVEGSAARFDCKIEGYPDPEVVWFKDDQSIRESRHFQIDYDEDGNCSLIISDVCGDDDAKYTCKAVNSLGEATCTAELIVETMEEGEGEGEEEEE
SMILES,IC50 ([1]; read-out: IC50) [µM],IC50 ([1]; read-out: pIC50 (converted)) [µM],IC50 [2] [µM],UI (Rattus norvegicus)
CCOC(=O)C1=C(C)NC(OC)N(CC(=O)c2ccc(OC)cc2)C1c1ccc(O)cc1 (configuration not stated),9.8,10.2,> 100,–
CCOC(=O)C1=C(C)NC(OC)N(CC(=O)c2ccc(OC)cc2)C1c1ccc(OC)cc1 (configuration not stated),4.1,24.4,> 100,–
CCOC(=O)C1=C(C)NC(OC)N(CC(=O)c2ccccc2)C1c1ccc(Cl)cc1 (configuration not stated),31.3,3190,> 100,–
CCOC(=O)C1=C(C)NC(OC)N(CC(=O)c2ccccc2)C1c1ccc(C)cc1 (configuration not stated),19.2,5210,> 100,–
CCOC(=O)C1=C(C)NC(OC)N(CC(=O)c2ccc(OC)cc2)C1c1ccc(C)cc1 (configuration not stated),5.1,19.6,> 100,–
CCOC(=O)C1=C(C)NC(OC)N(CC(=O)c2ccc(Cl)cc2)C1c1ccc(OC)cc1 (configuration not stated),30.3,3300,> 100,–
CCOC(=O)C1=C(C)NC(OC)N(CC(=O)c2ccc(Cl)cc2)C1c1ccc(C)cc1 (configuration not stated),29.2,3420,> 100,–
CCOC(=O)C1=C(C)NC(OC)N(CC(=O)c2ccccc2)C1c1ccccc1 (configuration not stated),23.3,4290,> 100,–
CCOC(=O)C1=C(C)NC(OC)N(CC(=O)c2ccc(Cl)cc2)C1c1ccccc1 (configuration not stated),33.3,3000,> 100,–
CCOC(=O)C1=C(C)NC(OC)N(CC(=O)c2ccccc2)C1c1ccc(OC)cc1 (configuration not stated),7.4,13.5,> 100,–
CCOC(=O)C1=C(C)NC(OC)N(CC(=O)c2ccc(OC)cc2)C1c1ccccc1 (configuration not stated),13.3,7.52,> 100,–
CCOC(=O)C1=C(C)NC(OC)N(CC(=O)c2ccccc2)C1c1ccc(O)cc1 (configuration not stated),10.2,9.8,> 100,–
CC(C)Cc1ccc(C(C)C(=O)O)cc1 (configuration not stated) [IBUPROFEN],–,–,–,1.97
